# Source: PubChem (several laboratories)
# Mcl1 Noxa PPI: disrupts binding of human Mcl-1 to Noxa peptide | inhibition, % at 21.7 µM | 220,000 compounds, 1.5% hits | TR-FRET Mcl-1/Noxa peptide binding, 2 h | Q07820;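 active = compounds that cut the protein-peptide binding signal by more than 50% relative to plate controls in a single-dose test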;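 note: His-tagged Mcl-1 with rhodamine Noxa BH3 peptide and terbium anti-His antibody; 0% = Mcl-1 plus Noxa peptide wells and 100% = peptide-only wells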
# Target sequence (Q07820 whole entry, looked up): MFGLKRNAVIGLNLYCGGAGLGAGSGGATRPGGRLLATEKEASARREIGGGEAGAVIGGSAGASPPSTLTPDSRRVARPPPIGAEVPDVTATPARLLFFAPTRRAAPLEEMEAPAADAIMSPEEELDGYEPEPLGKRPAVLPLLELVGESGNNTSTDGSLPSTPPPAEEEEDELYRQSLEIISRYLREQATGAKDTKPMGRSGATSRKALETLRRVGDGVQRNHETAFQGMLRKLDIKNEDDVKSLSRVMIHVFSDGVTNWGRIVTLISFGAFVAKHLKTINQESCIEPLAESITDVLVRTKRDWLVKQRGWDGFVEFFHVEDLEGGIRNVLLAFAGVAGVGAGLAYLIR
# Mcl-1 Bim block: disrupts Bim peptide binding to human Mcl-1 | Bead-based flow cytometry, Bim peptide-Mcl-1 binding | inhibition, % at 10 µM | 190,000 compounds, 0.1% hits | AID 1009; in the data active = inhibition above about 40%;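 note: 0% = no compound tracer wells and 100% = peptide blocker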
# Calb biofilm kill: mixtures killing C. albicans biofilm; inhibition, % at 7.6 µM; AID 1242; C. albicans biofilm persisters + clotrimazole, fluorescence viability; primary screen in compound mixtures of four per well; 120,000 compounds, 0.02% hits;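 active = inhibition above 30.3% in the primary screen of four-compound pools, then above 30% when the compound was retested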;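 note: compounds exposed to preformed 24 h biofilms for 48 h; 0% = untreated biofilm control and 100% = clotrimazole plus chlorhexidine kill blank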
#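 Test system: C. albicans CAF4-2 wild-type biofilms; buffer or medium: RPMI/MOPS medium, pH 7.0; schedule: 24 h biofilm formation, then 48 h compound exposure, 37 °C; detection: Alamar Blue fluorescence; measure: percent inhibition of biofilm viability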
# Calpain2 inh: calpain II (pig) inhibition; inhibition, % at 16 µM; AID 1236; 220,000 compounds, 0.37% hits; purified calpain II, fluorogenic peptide substrate, 30 min;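 active = inhibition above about 50%, limit read from the data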
# Mcl1 Bid PPI: Mcl-1/Bid interaction inhibition. 220,000 compounds, 0.97% hits. Q07820. AID 1021. inhibition, % at 21.7 µM. TR-FRET Mcl-1/Bid-Dy647 peptide binding, 1536-well;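 active = compounds that cut the binding signal by more than half at the single screening dose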;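 note: His-tagged Mcl-1 with europium anti-His antibody binding Bid BH3 peptide; 0% = Mcl-1 plus peptide wells and 100% = peptide-only wells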
# Arbovirus inh: arbovirus infection inhibition | arbovirus infection cell-based antiviral screen | inhibition, % at 10 µM | 200,000 compounds, 0.37% hits; in the data active = inhibition above about 30%
# Numbers without * were called inactive; x = not tested or not shown. Compounds with a hit are over-represented: about 2.8% of the library has one in this group of screens.
SMILES,Mcl1 Noxa PPI,Mcl-1 Bim block,Calb biofilm kill,Calpain2 inh,Mcl1 Bid PPI,Arbovirus inh
CCCCN(Cc1ccccc1)C1CCN(CCc2ccccc2)CC1,50.7*,-7.0,12.0,-2.2,16.4,15.3
CCOc1ccc(-n2c(-c3ccoc3)nc3ccccc3c2=O)cc1,-7.3,-1.0,x,16.3,96.1*,1.9
COc1cc(/C=N/NP(=S)(c2ccccc2)c2ccccc2)ccc1O,15.3,-2.0,x,53.3*,2.0,-36.7
O=C1NC(=O)N(c2ccccc2)C(=O)/C1=C\C=C\c1ccccc1,69.8*,x,10.7,-20.9,-1.0,x
CCN(CC)CC(O)c1ccc(C2CCCC2)cc1 (configuration not stated),4.2,-1.0,14.3,-16.5,3.4,-25.8
COc1ccc2c(CN3CC=C(c4ccccc4)CC3)cc(=O)oc2c1,17.2,36.0,14.5,-30.3,2.2,1.8
Cc1ccccc1-n1c(-c2ccoc2)nc2ccccc2c1=O,-2.8,0.0,-2.8,4.1,-15.7,-6.0
CN1CCC(N(C)c2nc(-c3ccc([N+](=O)[O-])cc3)nc3ccccc23)CC1,94.3*,0.0,x,-26.1,-1.6,-42.1
CCC(=NCCC(c1ccccc1)c1ccccc1)c1c(O)[nH]c(=O)[nH]c1=O,-13.4,-2.0,6.7,-8.8,-21.8,-12.2
COc1ccc2ccc(O)c(CN3CC=C(c4ccccc4)CC3)c2c1,17.2,2.0,18.7,-4.4,-24.2,30.1*
COc1ccc(OC)c(N2C(=O)NC(=O)/C(=C\c3ccc([N+](=O)[O-])s3)C2=O)c1,48.7,0.0,10.1,19.1,-33.7,9.8
CN1C(=O)NC(=O)/C(=C/c2ccc([N+](=O)[O-])s2)C1=O,53.2*,x,23.4,15.6,-50.8,x
O=C1NC(=O)C(=Cc2ccc(SC3CCCCC3)o2)C(=O)N1,72.1*,-5.0,16.4,-26.4,-18.6,13.3
O=C1NC(=O)N(c2ccccc2)C(=O)/C1=C\c1ccc([N+](=O)[O-])o1,62.7*,x,23.0,3.4,9.8,x
CN(C)c1ccc(C=C2C(=O)NC(=O)NC2=O)cc1[N+](=O)[O-],1.1,9.0,12.6,-15.1,-37.5,3.2
CCC(=NC(C)c1ccccc1)c1c(O)[nH]c(=O)[nH]c1=O (configuration not stated),-9.1,x,16.4,-11.3,90.3*,x
O=c1c2ccccc2nc(/C=C/c2ccc(O)cc2)n1-c1ccccc1O,9.2,x,14.8,-12.9,6.0,x
O=[N+]([O-])c1cccc(C2N3CCCN23)c1 (configuration not stated),-2.0,1.0,2.3,-10.1,2.4,-0.1
c1ccc(CCN2CCC(N3CCN(c4ccccc4)CC3)CC2)cc1,11.4,-2.0,x,-8.5,-15.7,-8.0
O=[N+]([O-])c1cc2c(cc1CNCCc1ccc3c(c1)OCO3)OCO2,20.2,-5.0,12.3,-17.1,56.4*,-2.6
COc1cccc(C2(O)CCN(CC(=O)Nc3nc(C)cs3)CC2)c1,12.4,0.0,13.2,-21.5,-16.9,0.5
Brc1ccccc1,-15.3,x,7.2,-5.6,82.5*,x
CC(C)[N+]12CCC(CC1)C(C(O)(c1ccccc1)c1ccccc1)C2 (configuration not stated),17.7,x,13.4,-5.8,-80.3,x
O=C(O)c1ccc2c(c1)C1C(Cl)C(Sc3ccccc3[N+](=O)[O-])CC1C(c1cccc([N+](=O)[O-])c1)N2 (configuration not stated),77.1*,1.0,11.7,-65.8,-48.7,29.9
CN1CCN(S(=O)(=O)c2cnc(Cl)c(Br)c2)CC1,11.4,-6.0,17.1,-4.3,-6.9,1.1
SMILES,Mcl1 Noxa PPI,Mcl-1 Bim block,Calb biofilm kill,Calpain2 inh,Mcl1 Bid PPI,Arbovirus inh
CN(C)c1ccc(C=C2C(=O)NC(=S)NC2=O)cc1[N+](=O)[O-],64.9*,-2.0,5.7,-7.8,-11.5,-5.8
Oc1ccc(/C=N/NP(=S)(c2ccccc2)c2ccccc2)cc1,5.2,0.0,x,47.5,4.9,-15.4
COc1cc(/C=C/c2nc3ccccc3c(=O)n2-c2cccc(O)c2)ccc1O,96.2*,x,17.3,-12.6,63.0*,x
O=c1oc2ccccc2c(O)c1[C@H]1c2ccc(O)cc2Oc2c1c(=O)oc1ccccc21,60.7*,x,11.7,8.2,-0.8,x
O=C(O)c1cccc2c1NC(c1cccc([N+](=O)[O-])c1)C1CC(Sc3ccccc3[N+](=O)[O-])C(Cl)C21 (configuration not stated),98.5*,-2.0,6.8,2.7,42.8,0.1
O=C1NC(=O)N(c2ccccc2)C(=O)/C1=C\c1ccc([N+](=O)[O-])s1,69.1*,x,26.1,-9.1,-25.4,x
